# From paper PMC6456254 (ACS chemical neuroscience, 2018)
# How the values were obtained:
# M1 [1] = settings: cited from earlier work
# M2 and M4 = settings: cited from earlier work
# Solubility in SGF = format: physicochemical; settings: pH 1.6
# rat M1 = target: T1, rat M1 (Rattus norvegicus, UniProt P08482); assay: Rat M1 functional assay in high expressing M1 cell line; format: cell-based; settings: rat M1, up to 30 μM
# T1 sequence (P08482 1-460): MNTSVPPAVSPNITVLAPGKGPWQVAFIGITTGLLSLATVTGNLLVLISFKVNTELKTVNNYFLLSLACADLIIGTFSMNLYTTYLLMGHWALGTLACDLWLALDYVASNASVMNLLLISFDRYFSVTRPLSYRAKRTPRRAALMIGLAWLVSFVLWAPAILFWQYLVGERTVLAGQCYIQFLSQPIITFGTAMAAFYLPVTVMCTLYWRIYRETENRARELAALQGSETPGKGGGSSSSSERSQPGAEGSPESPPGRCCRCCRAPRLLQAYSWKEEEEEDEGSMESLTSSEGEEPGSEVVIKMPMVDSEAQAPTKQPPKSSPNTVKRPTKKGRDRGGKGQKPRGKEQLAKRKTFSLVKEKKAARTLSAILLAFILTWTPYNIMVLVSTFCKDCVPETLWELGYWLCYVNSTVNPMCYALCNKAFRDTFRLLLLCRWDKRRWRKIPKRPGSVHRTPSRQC
# Summary of the method: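 Calcium mobilization in CHO cells expressing rat M1. Agonist mode adds no exogenous acetylcholine, and EC50 is derived from the response. PAM mode is run with a fixed EC20 concentration of acetylcholine. Values are means from three independent experiments, each performed in triplicate.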
# M1 [2] = format: cell-based; settings: high expressing recombinant cell lines, species not stated
# human M2−5 = assay: PAM selectivity versus human M2-5; format: cell-based; settings: read-out: EC50 vs human M2−5
# [3] = Fraction unbound in rat plasma; format: in vitro ADME
# [4] = Fraction unbound in human plasma; format: in vitro ADME
# [5] = Predicted hepatic clearance, rat; format: in vitro ADME
# [6] = Predicted hepatic clearance, human; format: in vitro ADME
compound,measurement,setting,value
"COc1ccc(Cn2cc(C(=O)O)c(=O)c3ccccc32)cc1 [compound 1, BQCA]",mode of M1 pharmacology,M1 [1],highly potent and robust M1 ago-PAM
"O=C1C(=O)N(Cc2ccc(Br)cc2)c2ccccc21 [compound 9, VU0119498]",activity at M2 and M4,M2 and M4,inactive
same,M1 agonist activity,M1 [1]; HTS hit,virtually no detectable M1 agonist activity
VU0451725 [compound 10],solubility,Solubility in SGF,< 5 µg/mL
VU6005877 [24c],agonist activity in high-expressing M1 cell line,rat M1,no agonist activity
same,M1 agonism,M1 [2],devoid of M1 agonism
same,EC50,human M2−5,> 30 µM
same,"fraction unbound in plasma, rat fu",[3],0.016
same,"fraction unbound in plasma, human fu",[4],0.01
same,"predicted hepatic clearance, rat CLhep",[5],31.7 mL/min/kg
same,"predicted hepatic clearance, human CLhep",[6],13.6 mL/min/kg
same,CLp,In vivo rat PK,7.3 mL/min/kg
